HSP90 refold inh = inhibitors of HSP90 luciferase refolding in rabbit reticulocyte lysate. luciferase refolding luminescence, 3 h. inhibition, % at 5.6 µM. 290,000 tested, 0.91% active. AID 1789;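 active = inhibition above the screen-wide mean plus 3 SD, computed separately per campaign, cut at about 16% in these data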;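 also: 0% = DMSO wells and 100% = 60 µM geldanamycin wells; inhibitors lower the luminescence because luciferase stays unfolded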
STAT1 blocker = STAT1 signaling inhibition; NIH 3T3 STAT1-luciferase reporter, IFN-gamma, luminescence; inhibition, % at 5.5 µM; 200,000 tested, 0.35% active; AID 920;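 active = inhibition above a set limit, the mean inhibition across all tested compounds plus 3 SD, cut at about 34% in these data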;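 also: 0% = IFN-gamma with DMSO and 100% = IFN-gamma with 300 µM nifuroxazide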
STAT3 inh = STAT3 signaling inhibition | U3A cells, IL-6 STAT3-luciferase reporter, luminescence; host cell line lacks STAT1 | inhibition, % at 5.5 µM | 190,000 tested, 0.89% active;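 active = inhibition above the mean inhibition across all screened compounds plus 3 SD, cut at about 44% in these data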;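 also: 0% = DMSO only wells and 100% = 100 µM nifuroxazide control wells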
STAT3 act-1 = increases IL-6 driven STAT3 reporter signal; 190,000 tested, 0.91% active; activation (% of control), % at 5.6 µM; U3A cells, IL-6 STAT3-luciferase reporter, luminescence; 100% = signal with IL-6 EC80 alone;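 active = activation above the screen-wide mean of compound activation plus 3 SD, cut at about 130% in these data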;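 also: 0% = background luminescence of wells with medium and substrate only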
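Test system: human U3A cells carrying STAT3-luciferase construct; control set: IL-6-only wells as 100% reference; timing: compound pre-incubation 1 h before IL-6, then 6 h stimulation at 37 °C; also added: IL-6 stimulus at 33 ng/mL final; evaluation: % activation versus median of IL-6-stimulated wells; detection: reporter luminescence signal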
STAT3 act-2 = STAT3 activation, confirmation assay. 1,200 tested, 64% active. shares compounds with STAT3 act-1. potentiation (% of control), % at 5.7 µM. AID 1267. U3A STAT3-luciferase reporter, IL-6 potentiation, luminescence; U3A cells lack STAT1; 100 means same as IL-6 alone;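 active = percent activation of the STAT3 luciferase reporter above a set limit taken from the earlier primary screen, cut at about 130% in these data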;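 also: 0% = background signal of medium plus substrate and 100% = median of IL-6 with DMSO wells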
NFkB act STAT3ct = activates NF-kappaB, counter-screen to STAT3 activators | 1,200 tested, 11% active | activation (% of control), % at 5.7 µM | shares compounds with STAT3 act-1 | AID 1309 | human cells, NF-kappaB reporter activation; in the data active = activation above about 120%;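 also: reporter induced by TNF-alpha stimulation; 100% = median of stimulated DMSO wells and 0% = no signal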
STAT1 act STAT3c = counter-screen for STAT3 activators: STAT1 activation. shares compounds with STAT3 act-1. NIH 3T3 STAT1-luciferase reporter, IFN-gamma, luminescence. activation (% of control), % at 5.7 µM. 1,200 tested, 13% active. AID 1318;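 active = activation above the solvent-only control well mean plus 3 SD, set per screening run, cut at about 120% in these data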;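 also: 100% = IFN-gamma with DMSO median signal so 100% means no change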
* marks the source's active call; other numbers are inactive results; x = no result given. Sampled rows, rich in hits. Any-hit rate of the full collection: about 2%.

SMILES	HSP90 refold inh	STAT1 blocker	STAT3 inh	STAT3 act-1	STAT3 act-2	NFkB act STAT3ct	STAT1 act STAT3c
COc1cc2c(cc1OC)C(c1ccc(Br)cc1)N(C(=O)c1ccccc1C(=O)O)CC2 (configuration not stated)	-2	x	x	x	x	x	x
Cc1ccc(CNCC(=O)Nc2cccc(S(=O)(=O)NC3=NCCCCC3)c2)cc1	4	3	12	96	x	x	x
O=C(c1cccnc1)N1CCc2ccccc21	6	-1	-66	159*	140*	102	95
COc1cc2c(cc1OC)CN(C(C)C(=O)N1CCc3ccccc31)CC2 (configuration not stated)	3	-6	-11	106	x	x	x
COCCNc1nnc(SCC(=O)c2c[nH]c3ccccc23)s1	1	19	-42	141*	136*	104	97
N#CC1=C2N=C(N)c3ccccc3N2C2=C(C(=O)CCC2)C1c1ccc(Cl)cc1 (configuration not stated)	6	8	-96	183*	149*	97	97
COc1cc(NC(=O)c2cc(-c3ccco3)on2)c(OC)cc1Cl	5	-5	-75	165*	145*	101	97
CCOC(=O)c1[nH]c2ccccc2c1NC(=O)Nc1ccc(OC)cc1	4	13	-34	141*	143*	107	96
O=C(O)C(Cc1c[nH]c2ccccc12)N1Cc2ccccc2C1=O (configuration not stated)	-2	-12	-44	143*	137*	114	114
COc1cccc(NS(=O)(=O)c2ccc3c(c2)CCN3C(C)=O)c1	7	x	x	x	x	x	x
O=C(CCCn1c(=O)oc2ccccc21)N1CCc2ccccc2C1	-1	0	-68	161*	152*	109	108
COc1cccc(NC(=O)C(=O)c2cn(CC(=O)N3CCCC3)c3ccccc23)c1	-7	x	x	x	x	x	x
Cc1ccc(NC2CCCN(C(=O)CCn3nccc3C)C2)cc1C (configuration not stated)	3	x	x	x	x	x	x
Cc1ccc(CN2CC(C(=O)Nc3ccc(S(=O)(=O)N4CCCCC4)cc3)CC2=O)cc1 (configuration not stated)	2	x	x	x	x	x	x
Fc1ccc(NC(=S)Nc2cccnc2)c(F)c1F	-3	17	24	87	x	x	x
O=C(NCc1cccnc1)c1cccc(OC2CCN(Cc3ccc(CO)o3)CC2)c1	2	x	x	x	x	x	x
CCS(=O)(=O)N1CCN(Cc2c[nH]c3ccccc23)CC1	2	19	-40	142*	142*	100	89
CCOC(=O)c1nc2ccccc2s1	-1	-22	-50	146*	147*	116	134*
CCOc1ccccc1C(=O)NCC(=O)O	-4	2	2	100	x	x	x
Cc1oc(-c2cccs2)nc1CN1CCN(CC(C)C)C(CCO)C1 (configuration not stated)	-1	1	-5	108	x	x	x
COc1ccc(Cl)cc1NC(=O)C(C)N1CCN(c2ccccn2)CC1 (configuration not stated)	-1	x	x	x	x	x	x
O=C(CSc1ccc(-c2ccc(Br)cc2)nn1)NC1CCCC1	-1	x	x	x	x	x	x
O=S(=O)(Nc1cc(Sc2cccc3cccnc23)c(O)c2ccccc12)c1ccccc1	-3	4	-96	176*	148*	128*	128*
CCN(CC)S(=O)(=O)c1cc(NC(=O)C(C)N2CCc3ccccc32)ccc1C (configuration not stated)	-3	8	-41	142*	141*	107	105
Cc1cccc(NC(=O)c2cc([N+](=O)[O-])ccc2Cl)c1O	-6	6	-49	155*	162*	110	98
SMILES	HSP90 refold inh	STAT1 blocker	STAT3 inh	STAT3 act-1	STAT3 act-2	NFkB act STAT3ct	STAT1 act STAT3c
CCN1CCCC1CNC(=O)c1cc2c(-c3ccc(Cl)cc3)nn(C)c2s1 (configuration not stated)	4	6	-72	170*	156*	106	91
COc1ccccc1CN(CC(=O)NCc1ccc(F)cc1)C(=O)c1csnn1	0	x	x	x	x	x	x
CC1(C)CC(=O)c2sc(NC(=O)c3ccccc3)nc2C1	-2	-30	18	92	x	x	x
CCO[C@@H]1OC(C(=O)NCc2ccccc2)=C[C@H](c2cn(C(C)=O)c3ccccc23)[C@H]1CCCO	5	6	x	x	x	x	x
O=C(NCCCO)c1nc2ccccc2s1	-1	-9	-5	108	x	x	x
c1ccc(-n2cnnc2SCc2nc3ccccc3s2)cc1	5	-21	-39	140*	152*	122*	132*
CC1CCN(C(=O)Cn2c(=O)n(CCc3ccccc3)c(=O)c3ccccc32)CC1	1	13	-47	140*	138*	102	83
O=C(c1ccccc1)c1nn(-c2ccc(Cl)cc2)cc1C(=O)c1cc2ccccc2oc1=O	-1	-1	-34	136*	121	102	105
Cc1nc(NC(=S)NC(=O)c2cccs2)ccc1Br	0	-1	-49	148*	173*	110	114
COc1ccccc1CC(=O)N1CCC(n2nccc2NC(=O)C2CCOC2)CC1 (configuration not stated)	0	x	x	x	x	x	x
COc1cc(NC(=O)c2ccccc2)c(OC)cc1Cl	-2	-3	-58	150*	143*	106	105
CCOc1ccc(N2C(=O)C3Sc4[nH]c(=O)sc4C(/C=C/c4ccccc4)C3C2=O)cc1 (configuration not stated)	0	-9	-51	141*	128	112	115
Cc1ccc(NC(=O)Nc2cccc(C)n2)cc1	-4	x	x	x	x	x	x
COc1ccc(COc2cc(-c3cccc(OC)c3)nc3ccc(NC(=O)c4ccc(N(C)C)cc4)cc23)cc1	3	-7	-46	136*	92	99	104
N#C/C(=C\Nc1ccccc1O)c1nc2ccccc2o1	0	3	-83	165*	183*	108	106
O=C/C(=C\Nc1ccc(Br)cc1)c1nc2ccccc2o1	2	0	11	94	x	x	x
CC(C)n1ncc(N2CCOCC2)c(Cl)c1=O	1	x	x	x	x	x	x
CCn1c(C(=O)O)c(CC(=O)Nc2cccc(C(F)(F)F)c2)c2ccccc21	-8	x	x	x	x	x	x
CCN(CCn1cccn1)Cc1c(C(=O)N2C[C@@H](C)O[C@@H](C)C2)nc2ccc(Cl)cn12	6	5	6	98	x	x	x
COc1ccc(S(=O)(=O)Nc2c(C(=O)O)[nH]c3ccccc23)c(OC)c1	-2	3	-73	166*	159*	105	100
CCCC(=O)Nc1c(C(=O)OCC)[nH]c2ccccc12	1	11	-77	169*	149*	102	90
O=C(Nc1ccc(Cl)c(S(=O)(=O)N2CCOCC2)c1)c1cn2ccccc2n1	-2	2	10	92	x	x	x
O=C(Nc1ccccn1)c1c(O)c2cccc3c2n(c1=O)CCC3	-1	0	-61	157*	146*	104	99
O=C(NC(=S)Nc1nc2c(s1)CCCC2)c1ccc(C(=O)c2ccccc2)cc1	-2	8	14	90	x	x	x
CCOc1ccccc1-c1n[nH]c(=S)o1	6	-4	-86	173*	156*	104	96
CN(C)S(=O)(=O)N1CCc2ccccc21	-1	-2	-54	146*	133	102	101
CCn1cc(CN2CCCC(CNC(=O)COc3ccccc3OC)C2)c(C)n1 (configuration not stated)	-1	x	x	x	x	x	x
